Columns and labels:
[1] = molecular target: T1, Disintegrin and metalloproteinase domain-containing protein 10 (Homo sapiens, UniProt O14672); experiment: Inhibition of ADAM-10
T1 sequence (O14672 whole entry): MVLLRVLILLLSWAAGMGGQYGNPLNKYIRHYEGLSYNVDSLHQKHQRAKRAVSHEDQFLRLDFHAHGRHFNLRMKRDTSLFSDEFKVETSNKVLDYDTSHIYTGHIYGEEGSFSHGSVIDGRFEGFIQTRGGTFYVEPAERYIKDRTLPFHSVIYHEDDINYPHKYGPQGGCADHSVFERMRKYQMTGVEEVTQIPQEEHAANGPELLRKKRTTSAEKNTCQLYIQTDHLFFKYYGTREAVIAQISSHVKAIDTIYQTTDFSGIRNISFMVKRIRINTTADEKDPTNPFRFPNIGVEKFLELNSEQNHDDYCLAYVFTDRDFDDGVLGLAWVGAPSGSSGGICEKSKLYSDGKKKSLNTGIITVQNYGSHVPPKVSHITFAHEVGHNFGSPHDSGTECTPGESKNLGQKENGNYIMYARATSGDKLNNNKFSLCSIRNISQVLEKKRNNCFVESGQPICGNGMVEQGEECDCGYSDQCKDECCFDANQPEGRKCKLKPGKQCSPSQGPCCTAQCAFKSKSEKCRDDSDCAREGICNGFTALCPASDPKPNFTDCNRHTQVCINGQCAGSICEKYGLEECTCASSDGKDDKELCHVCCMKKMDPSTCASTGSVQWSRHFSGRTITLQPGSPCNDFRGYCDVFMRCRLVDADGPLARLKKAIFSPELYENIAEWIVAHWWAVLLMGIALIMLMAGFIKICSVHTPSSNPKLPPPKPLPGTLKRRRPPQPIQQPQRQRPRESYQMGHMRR

[2] = molecular target: 72 kDa type IV collagenase (Homo sapiens, UniProt P08253); experiment: Inhibition of MMP-2
72 kDa type IV collagenase, sequence (P08253 whole entry): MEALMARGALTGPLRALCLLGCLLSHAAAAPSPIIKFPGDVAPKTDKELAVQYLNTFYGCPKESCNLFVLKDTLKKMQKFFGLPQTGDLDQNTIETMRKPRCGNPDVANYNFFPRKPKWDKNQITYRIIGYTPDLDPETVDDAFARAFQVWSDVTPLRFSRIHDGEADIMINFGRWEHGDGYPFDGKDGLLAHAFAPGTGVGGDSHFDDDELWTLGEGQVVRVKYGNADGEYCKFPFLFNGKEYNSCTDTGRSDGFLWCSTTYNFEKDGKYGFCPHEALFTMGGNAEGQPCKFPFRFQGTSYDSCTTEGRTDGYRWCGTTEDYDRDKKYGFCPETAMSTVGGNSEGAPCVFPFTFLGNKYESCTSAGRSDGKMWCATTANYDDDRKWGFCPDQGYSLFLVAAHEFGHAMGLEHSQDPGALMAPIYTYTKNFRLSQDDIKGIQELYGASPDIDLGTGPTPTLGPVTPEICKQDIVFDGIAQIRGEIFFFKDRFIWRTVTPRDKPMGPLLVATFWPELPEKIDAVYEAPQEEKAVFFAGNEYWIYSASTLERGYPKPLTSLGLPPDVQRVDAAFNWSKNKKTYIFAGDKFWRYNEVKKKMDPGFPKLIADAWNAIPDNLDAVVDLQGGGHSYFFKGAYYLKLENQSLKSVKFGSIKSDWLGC

[3] = molecular target: T2, Interstitial collagenase (Homo sapiens, UniProt P03956); experiment: Inhibition of MMP-1
T2 sequence (P03956 whole entry): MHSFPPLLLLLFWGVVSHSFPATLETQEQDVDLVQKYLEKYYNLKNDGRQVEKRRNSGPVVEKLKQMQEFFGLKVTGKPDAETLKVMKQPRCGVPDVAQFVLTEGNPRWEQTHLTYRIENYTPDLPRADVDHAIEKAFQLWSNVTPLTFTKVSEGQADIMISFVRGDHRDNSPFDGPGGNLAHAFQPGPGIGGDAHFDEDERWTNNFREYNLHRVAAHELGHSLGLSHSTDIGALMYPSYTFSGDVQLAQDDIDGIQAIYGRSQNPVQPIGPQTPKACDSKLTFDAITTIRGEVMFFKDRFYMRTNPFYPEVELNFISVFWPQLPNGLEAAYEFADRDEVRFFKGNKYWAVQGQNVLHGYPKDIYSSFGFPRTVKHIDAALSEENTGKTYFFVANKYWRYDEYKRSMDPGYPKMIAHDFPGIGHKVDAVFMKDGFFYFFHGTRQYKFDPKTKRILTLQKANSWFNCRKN

[4] = molecular target: Stromelysin-1 (Homo sapiens, UniProt P08254); experiment: Inhibition of MMP-3
Stromelysin-1, sequence (P08254 whole entry): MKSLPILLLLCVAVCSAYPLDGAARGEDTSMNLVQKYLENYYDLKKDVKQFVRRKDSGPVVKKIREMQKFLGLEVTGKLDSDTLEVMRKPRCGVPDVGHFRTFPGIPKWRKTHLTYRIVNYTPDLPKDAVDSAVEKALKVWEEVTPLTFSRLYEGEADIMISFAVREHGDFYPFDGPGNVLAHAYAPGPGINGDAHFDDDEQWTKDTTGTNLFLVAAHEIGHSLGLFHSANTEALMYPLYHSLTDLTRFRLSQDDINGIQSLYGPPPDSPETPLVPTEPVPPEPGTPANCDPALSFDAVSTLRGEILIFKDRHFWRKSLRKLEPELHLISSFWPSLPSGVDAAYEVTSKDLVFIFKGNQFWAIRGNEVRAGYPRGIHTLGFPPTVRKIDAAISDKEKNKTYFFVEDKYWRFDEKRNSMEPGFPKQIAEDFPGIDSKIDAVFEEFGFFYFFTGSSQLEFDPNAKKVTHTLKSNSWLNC

[5] = molecular target: Matrix metalloproteinase-9 (Homo sapiens, UniProt P14780); experiment: Inhibition of MMP-9
Matrix metalloproteinase-9, sequence (P14780 whole entry): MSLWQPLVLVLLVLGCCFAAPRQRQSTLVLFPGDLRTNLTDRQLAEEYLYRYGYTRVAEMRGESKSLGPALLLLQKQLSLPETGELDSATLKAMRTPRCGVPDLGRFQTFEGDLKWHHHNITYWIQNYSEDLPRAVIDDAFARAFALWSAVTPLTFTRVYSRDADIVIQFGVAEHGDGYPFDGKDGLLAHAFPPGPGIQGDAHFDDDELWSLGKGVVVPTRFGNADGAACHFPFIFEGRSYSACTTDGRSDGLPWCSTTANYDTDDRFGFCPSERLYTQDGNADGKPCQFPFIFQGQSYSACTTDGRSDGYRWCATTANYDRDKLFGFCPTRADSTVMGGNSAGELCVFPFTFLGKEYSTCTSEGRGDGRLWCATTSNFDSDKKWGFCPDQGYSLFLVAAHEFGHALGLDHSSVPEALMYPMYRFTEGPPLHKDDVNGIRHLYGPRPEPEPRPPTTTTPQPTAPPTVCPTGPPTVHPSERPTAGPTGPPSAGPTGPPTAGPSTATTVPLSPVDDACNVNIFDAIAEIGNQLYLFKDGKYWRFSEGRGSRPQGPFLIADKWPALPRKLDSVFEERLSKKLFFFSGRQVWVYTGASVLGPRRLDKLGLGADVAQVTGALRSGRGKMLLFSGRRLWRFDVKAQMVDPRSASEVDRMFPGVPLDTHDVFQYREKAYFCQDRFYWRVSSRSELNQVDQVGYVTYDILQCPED

[6] = test system: Mus musculus; experiment: AUC in mouse at 5 mg/kg, po; type: ADME, organism-based, Plasma; design: dose 5 mg/kg, route oral; conditions: in vivo
How it was run: (§1)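 Oral dose of 5 mg/kg, given as a suspension.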

[7] = Half life in mouse at 5 mg/kg, po; type: ADME, organism-based; design: dose 5 mg/kg, route oral; conditions: in vivo; how it was run: as §1
[8] = Permeability across human Caco-2 cells; type: ADME, cell-based
[9] = Clearance in human microsome; type: ADME; conditions: microsomes
How it was run: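 Clearance projected from incubation with human microsomes and expressed in L/h/kg.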

Compound | IC50 [1] | IC50 [2] | IC50 [3] | IC50 [4] | IC50 [5] | AUC [6] | half-life [7] | Papp [8] | CL [9]
CN1C[C@@H](OC(=O)N2CC=CC2)C[C@H](C(=O)NO)[C@H]1C(=O)N1CCN(c2ccccc2)CC1 | 0.03 µM | 0.581 µM | > 5 µM | > 5 µM | > 5 µM | – | – | – | –
CN(C(=O)c1ccccc1)C1CN[C@H](C(=O)N2CC=C(c3ccccc3)CC2)[C@@H](C(=O)NO)C1 (some centres undefined) | 0.012 µM | 0.012 µM | – | – | – | – | – | – | –
CN(C(=O)c1ccccc1)C1CN[C@H](C(=O)N2CC[C@H](c3ccccc3)C2)[C@@H](C(=O)NO)C1 (some centres undefined) | 0.084 µM | 0.21 µM | – | – | – | – | – | – | –
CN1C[C@@H](OC(=O)N2CCCCCC2)C[C@H](C(=O)NO)[C@H]1C(=O)N1CCN(c2ccccc2)CC1 | 0.035 µM | 0.843 µM | > 5 µM | > 5 µM | > 5 µM | – | – | – | –
NCCCCNC(=O)CC1CN[C@H](C(=O)N2CCC(c3ccccc3)C2)[C@@H](C(=O)NO)C1 (some centres undefined) | 0.161 µM | 1.66 µM | – | – | – | – | – | – | –
O=C(NO)[C@H]1CC2(CC2)CN[C@@H]1C(=O)N1CC=C(c2ccccc2)CC1 | – | < 0.005 µM | – | – | – | – | – | – | –
CN1C[C@@H](OC(=O)N2CCC(F)(F)C2)C[C@H](C(=O)NO)[C@H]1C(=O)N1CCN(c2ccccc2)CC1 | 0.125 µM | > 2 µM | – | – | – | – | – | – | –
CN(C)C(=O)O[C@H]1C[C@H](C(=O)NO)[C@@H](C(=O)N2CCN(c3ccccc3)CC2)N(C)C1 | 0.058 µM | 0.73 µM | > 5 µM | > 5 µM | > 5 µM | – | – | – | –
CN1C[C@@H](OC(=O)N2CCCCCCC2)C[C@H](C(=O)NO)[C@H]1C(=O)N1CCN(c2ccccc2)CC1 | 0.026 µM | 1.47 µM | > 5 µM | > 5 µM | > 5 µM | 323 nM/L.hr | 52.8 min | – | –
CN1C[C@@H](OC(=O)N2CCCC2)C[C@H](C(=O)NO)[C@H]1C(=O)N1CCN(c2ccccc2)CC1 | 0.018 µM | 0.471 µM | > 5 µM | > 5 µM | > 5 µM | – | – | – | –
O=C(NO)[C@H]1CC(OC(=O)N2CCCC2)CN[C@@H]1C(=O)N1CC[C@H](c2ccccc2)C1 (some centres undefined) | 0.083 µM | > 2 µM | > 5 µM | > 5 µM | > 5 µM | – | – | – | –
O=C(NO)[C@H]1CC(OC(=O)N2CCCC2)CN[C@@H]1C(=O)N1CC=C(c2ccccc2)CC1 (some centres undefined) | 0.009 µM | 0.102 µM | > 5 µM | > 5 µM | 0.498 µM | – | – | – | –
COC(=O)N1C[C@@H](OC(=O)N2CCCC2)C[C@H](C(=O)NO)[C@H]1C(=O)N1CCN(c2ccccc2)CC1 | 0.02 µM | 0.613 µM | > 5 µM | > 5 µM | > 5 µM | – | – | – | –
O=C(NO)[C@H]1CC(OC(=O)N2CCCC2)CN[C@@H]1C(=O)N1Cc2ccccc2C1 (some centres undefined) | 0.186 µM | > 2 µM | 2.5 µM | > 5 µM | > 5 µM | – | – | – | –
O=C(NO)[C@H]1CC(CC(=O)N2CCCC2)CN[C@@H]1C(=O)N1CC[C@H](c2ccccc2)C1 (some centres undefined) | 0.014 µM | 0.365 µM | – | – | – | – | – | – | –
O=C(NO)[C@H]1C[C@H](OC(=O)N2CCCC2)CN[C@@H]1C(=O)N1CCN(c2ccccc2)CC1 | 0.011 µM | 0.235 µM | > 5 µM | > 5 µM | > 5 µM | – | – | – | –
O=C(NO)[C@H]1CC(CC(=O)N2CCCC2)CN[C@@H]1C(=O)N1CC=C(c2ccccc2)CC1 (some centres undefined) | 0.017 µM | < 0.005 µM | – | – | – | – | – | – | –
CC(C)C(=O)N(C)C1CN[C@H](C(=O)N2CC[C@H](c3ccccc3)C2)[C@@H](C(=O)NO)C1 (some centres undefined) | 0.138 µM | 0.502 µM | – | – | – | – | – | – | –
CN1C[C@@H](OC(=O)N2CCCCC2)C[C@H](C(=O)NO)[C@H]1C(=O)N1CCN(c2ccccc2)CC1 | 0.0096 µM | 0.344 µM | > 5 µM | > 5 µM | > 5 µM | – | – | 9 nm/s | 0.58 L/h/kg
O=C(NO)[C@H]1C[C@H](OC(=O)N2CCCC2)CN[C@@H]1C(=O)N1CCC(c2ccccc2)CC1 | 0.099 µM | > 2 µM | > 5 µM | > 5 µM | > 5 µM | – | – | – | –
CC(C)C(=O)N(C)C1CN[C@H](C(=O)N2CC=C(c3ccccc3)CC2)[C@@H](C(=O)NO)C1 (some centres undefined) | 0.023 µM | 0.011 µM | – | – | – | – | – | – | –
CN1C[C@@H](OC(=O)N2CCC2)C[C@H](C(=O)NO)[C@H]1C(=O)N1CCN(c2ccccc2)CC1 | 0.02 µM | 0.432 µM | > 5 µM | > 5 µM | > 5 µM | – | – | – | –
O=C(NO)[C@H]1C[C@@H](OC(=O)N2CCCC2)CN[C@@H]1C(=O)N1CC=C(c2ccccc2)CC1 | 0.078 µM | < 0.005 µM | – | – | – | – | – | – | –
CC(C)OC(=O)N(C)C1CN[C@H](C(=O)N2CC=C(c3ccccc3)CC2)[C@@H](C(=O)NO)C1 (some centres undefined) | 0.011 µM | < 0.005 µM | – | – | – | – | – | – | –
O=C(NO)[C@H]1C[C@H](OC(=O)N2CCCC2)CN[C@@H]1C(=O)N1CC=C(c2ccccc2)C1 | 0.06 µM | – | > 5 µM | > 5 µM | > 5 µM | – | – | – | –

Source: ChEMBL document CHEMBL1155319, “Discovery of novel selective HER-2 sheddase inhibitors through optimization of P1 moiety” (Bioorg Med Chem Lett, 2009)
